ChEMBL document CHEMBL1133924, “Inhibitors of bacterial enoyl acyl carrier protein reductase (FabI): 2,9-disubstituted 1,2,3,4-tetrahydropyrido[3,4-b]indoles as potential antibacterial agents” (Bioorg Med Chem Lett, 2001)
pIC50: −log10 of the molar value. Converted amounts (≈) assume the structure as drawn.

What was measured:
[1] = target: T1, Enoyl-[acyl-carrier-protein] reductase [NADH] FabI (Escherichia coli K-12, UniProt P0AEK4); assay: Antibacterial activity against Escherichia coli FabI
T1 sequence (P0AEK4 whole entry): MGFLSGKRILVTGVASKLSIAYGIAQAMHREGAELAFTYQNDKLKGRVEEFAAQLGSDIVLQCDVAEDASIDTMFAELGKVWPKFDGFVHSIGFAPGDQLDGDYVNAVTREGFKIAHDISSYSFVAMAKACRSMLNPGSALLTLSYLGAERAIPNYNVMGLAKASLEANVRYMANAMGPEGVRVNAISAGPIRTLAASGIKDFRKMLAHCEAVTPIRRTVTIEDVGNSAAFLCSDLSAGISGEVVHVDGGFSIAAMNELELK

[2] = target: T2, Enoyl-[acyl-carrier-protein] reductase [NADPH] FabI (Staphylococcus aureus, UniProt Q6GI75); assay: Antibacterial activity against Staphylococcus aureus FabI
T2 sequence (Q6GI75 whole entry): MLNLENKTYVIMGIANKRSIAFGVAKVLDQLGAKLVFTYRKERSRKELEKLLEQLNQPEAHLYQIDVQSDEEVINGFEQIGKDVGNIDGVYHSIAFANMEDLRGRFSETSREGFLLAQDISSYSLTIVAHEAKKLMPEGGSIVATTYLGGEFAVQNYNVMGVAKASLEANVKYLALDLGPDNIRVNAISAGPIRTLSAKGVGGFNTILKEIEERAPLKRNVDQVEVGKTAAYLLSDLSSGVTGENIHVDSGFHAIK

Moraxella catarrhalis = assay: In vitro antibacterial activity against Moraxella catarrhalis 1502 FabI
In short: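 Broth microdilution MIC in cation-adjusted Mueller–Hinton broth. Compounds were dissolved in DMSO, diluted 1:10 in water, then serially diluted. Each well received about 1×10⁶ cfu/mL inoculum. Plates were incubated at 35 °C in ambient air for 18–24 h.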

Staphylococcus aureus = assay: In vitro antibacterial activity against Staphylococcus aureus FabI
Escherichia coli = assay: In vitro antibacterial activity against Escherichia coli FabI
[3] = target: T1, Enoyl-[acyl-carrier-protein] reductase [NADH] FabI; assay: Antibacterial activity against Escherichia coli Enoyl-[acyl-carrier-protein] reductase was determined

Nc1ccc(Cn2c3c(c4ccccc42)CCN(C(=O)c2ccc(O)cc2)C3)cc1
pIC50 [1]: 4.67 | pIC50 [2]: 6.17

O=C(c1ccc(O)cc1)N1CCc2c(n(Cc3ccc(O)cc3)c3ccccc23)C1
pIC50 [1]: 5.38 | MIC (Moraxella catarrhalis): 8 µg/mL (≈ 20.1 µM) | pIC50 [2]: 6.96 | MIC (Staphylococcus aureus): 0.5 µg/mL (≈ 1.25 µM) | MIC (Escherichia coli): > 64 µg/mL

Nc1ccc(C(=O)N2CCc3c(n(Cc4ccc(O)cc4)c4ccccc34)C2)cc1
pIC50 [1]: 5.40 | pIC50 [2]: 6.00

O=C(c1ccc(O)cc1)N1CCc2c([nH]c3ccccc23)C1
pIC50 [3]: 4.74

COc1ccc(C(=O)N2CCc3c(n(Cc4ccc(O)cc4)c4ccccc34)C2)cc1
pIC50 [1]: 4.45 | pIC50 [2]: 6.43

COC(=O)CCCCn1c2c(c3ccccc31)CCN(C(=O)c1ccc(O)cc1)C2
pIC50 [3]: 4.57

O=C(c1cccc(O)c1)N1CCc2c(n(Cc3ccc(O)cc3)c3ccccc23)C1
pIC50 [1]: < 4.30 | pIC50 [2]: 5.47

O=C(c1cc(Cl)cc(Cl)c1O)N1CCc2c(n(Cc3ccc(O)cc3)c3ccccc23)C1
pIC50 [1]: 5.00 | pIC50 [2]: 5.74

CN(Cc1cc2ccccc2n1Cc1ccc(O)cc1)C(=O)c1ccc(O)cc1
pIC50 [2]: 6.00

O=C(c1ccc(Cl)cc1)N1CCc2c(n(Cc3ccc(O)cc3)c3ccccc23)C1
pIC50 [1]: 4.77 | MIC (Moraxella catarrhalis): > 64 µg/mL | pIC50 [2]: 6.74 | MIC (Staphylococcus aureus): 4 µg/mL (≈ 9.59 µM) | MIC (Escherichia coli): > 64 µg/mL

COC(=O)Cn1c2c(c3ccccc31)CCN(C(=O)c1ccc(O)cc1)C2
pIC50 [3]: 4.46

Oc1cc(Cl)ccc1Oc1ccc(Cl)cc1Cl
MIC (Moraxella catarrhalis): 0.06 µg/mL (≈ 0.207 µM) | MIC (Staphylococcus aureus): 0.03 µg/mL (≈ 0.104 µM) | MIC (Escherichia coli): 4 µg/mL (≈ 13.8 µM)

O=C(O)c1ccc(Cn2c3c(c4ccccc42)CCN(C(=O)c2ccc(O)cc2)C3)cc1
pIC50 [1]: < 4.30 | pIC50 [2]: 5.06

Cc1ccc(C(=O)N2CCc3c(n(Cc4ccc(O)cc4)c4ccccc34)C2)cc1
pIC50 [1]: 5.28 | MIC (Moraxella catarrhalis): > 64 µg/mL | pIC50 [2]: 6.62 | MIC (Staphylococcus aureus): 0.5 µg/mL (≈ 1.26 µM) | MIC (Escherichia coli): > 64 µg/mL

CCCCc1ccc(C(=O)N2CCc3c(n(Cc4ccc(O)cc4)c4ccccc34)C2)cc1
pIC50 [1]: < 4.30 | pIC50 [2]: 6.29

COC(=O)c1ccc(C(=O)N2CCc3c(n(Cc4ccc(O)cc4)c4ccccc34)C2)cc1
pIC50 [1]: < 4.30 | pIC50 [2]: 5.70

Cc1cc(O)c(C)c(O)c1C(=O)N1CCc2c(n(Cc3ccc(O)cc3)c3ccccc23)C1
pIC50 [1]: < 4.30 | pIC50 [2]: < 4.30

Cn1c2c(c3ccccc31)CCN(C(=O)c1ccc(O)cc1)C2
pIC50 [3]: 4.96

Cc1cc(C(=O)N2CCc3c(n(Cc4ccc(O)cc4)c4ccccc34)C2)ccc1O
pIC50 [1]: 5.36 | MIC (Moraxella catarrhalis): 8 µg/mL (≈ 19.4 µM) | pIC50 [2]: 6.74 | MIC (Staphylococcus aureus): 1 µg/mL (≈ 2.42 µM) | MIC (Escherichia coli): > 64 µg/mL

O=C(c1ccc(O)cc1)N1CCc2c(n(Cc3ccc(F)cc3)c3ccccc23)C1
pIC50 [1]: 5.38 | pIC50 [2]: 6.60

Cc1cc(C(=O)N2CCc3c(n(Cc4ccc(O)cc4)c4ccccc34)C2)cc(C)c1O
pIC50 [1]: 4.64 | pIC50 [2]: 5.54

O=C(c1ccc(O)cc1)N1CCc2c(n(Cc3ccccc3)c3ccccc23)C1
pIC50 [3]: 4.57

O=C(c1ccccc1O)N1CCc2c(n(Cc3ccc(O)cc3)c3ccccc23)C1
pIC50 [1]: 5.37 | MIC (Moraxella catarrhalis): 8 µg/mL (≈ 20.1 µM) | pIC50 [2]: 6.14 | MIC (Staphylococcus aureus): 4 µg/mL (≈ 10 µM) | MIC (Escherichia coli): > 64 µg/mL

O=C(c1ccc(O)cc1)N1CCc2c(n(Cc3cccc(O)c3)c3ccccc23)C1
pIC50 [3]: 5.06

O=C(c1ccc(O)cc1)N1CCc2c(c3ccccc3n2Cc2ccc(O)cc2)C1
pIC50 [2]: 4.49

O=C(c1ccccc1)N1CCc2c(n(Cc3ccc(O)cc3)c3ccccc23)C1
pIC50 [1]: 5.57 | pIC50 [2]: 6.31

CNc1ccc(C(=O)N2CCc3c(n(Cc4ccc(O)cc4)c4ccccc34)C2)cc1
pIC50 [1]: 4.41 | pIC50 [2]: 5.68

CS(=O)(=O)c1ccc(Cn2c3c(c4ccccc42)CCN(C(=O)c2ccc(O)cc2)C3)cc1
pIC50 [1]: 5.35 | pIC50 [2]: 6.48

O=C(c1ccc(Cl)cc1Cl)N1CCc2c(n(Cc3ccc(O)cc3)c3ccccc23)C1
pIC50 [1]: 4.45 | pIC50 [2]: 5.74

O=C(c1ccc(O)c(Cl)c1)N1CCc2c(n(Cc3ccc(O)cc3)c3ccccc23)C1
pIC50 [1]: 5.47 | MIC (Moraxella catarrhalis): 4 µg/mL (≈ 9.24 µM) | pIC50 [2]: 6.80 | MIC (Staphylococcus aureus): 1 µg/mL (≈ 2.31 µM) | MIC (Escherichia coli): > 64 µg/mL

O=C(c1ccc(Cl)cc1O)N1CCc2c(n(Cc3ccc(O)cc3)c3ccccc23)C1
pIC50 [1]: 5.21 | MIC (Moraxella catarrhalis): 2 µg/mL (≈ 4.62 µM) | pIC50 [2]: 6.80 | MIC (Staphylococcus aureus): 1 µg/mL (≈ 2.31 µM) | MIC (Escherichia coli): > 64 µg/mL

O=C(c1ccc(O)cc1)N1CCc2c([nH]c3ccccc23)C1c1ccc(O)cc1 (configuration not stated)
pIC50 [2]: 4.55

Cc1ccc(C(=O)N2CCc3c(n(Cc4ccc(O)cc4)c4ccccc34)C2)c(O)c1
pIC50 [1]: 5.09 | MIC (Moraxella catarrhalis): 4 µg/mL (≈ 9.7 µM) | pIC50 [2]: 6.92 | MIC (Staphylococcus aureus): 1 µg/mL (≈ 2.42 µM) | MIC (Escherichia coli): > 64 µg/mL
